For assay [1], the system named is Lithobates pipiens. The experiment in a line: Ability to stimulate melanosome dispersion in vitro in the frog skin activity measured relative to alpha-MSH. The class given is functional. The method, boiled down: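 Rana pipiens skin in vitro; melanosome dispersion read as skin darkening. Test solutions made by serial dilution from a 10⁻⁴ M stock. n = 6 or more skins per point, mean ± SE. Potency relative to α-MSH derived from parallel dose–response curves over the linear portion.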

In assay [2] the test system is Anolis carolinensis. Briefly: Ability to stimulate melanosome dispersion in vitro in the lizard skin activity measured relative to alpha-MSH. The class given is functional. The method, boiled down: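 Anolis carolinensis skin in vitro; melanosome dispersion read as skin darkening. Test solutions serially diluted from a 10⁻⁴ M stock. n = 6 skins per point, mean ± SE. Relative potency versus α-MSH taken from parallel dose–response curves over the linear range.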

Assay [3] is filed under the species Mus musculus. Briefly: Adenylate cyclase activity in vitro in the membrane fraction from S-91 mouse melanoma tumors activity measured relative to alpha-MSH. Type of assay: functional, cell membranes. The essentials: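 Particulate membrane fraction from S-91 (Cloudman) melanoma tumors grown in […] mice. Adenylate cyclase measured as conversion of [α-³²P]ATP to [³²P]cAMP, with cAMP isolated and detected by the Salomon method. Potency relative to α-MSH from parallel dose–response curves.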

Bridge positions count the residues as written; N and C are the ends. Peptide text beside a SMILES is read from it.

In the case of `CC(=O)N[C@H]1CSSC[C@@H](C(=O)N[C@@H](CCCCN)C(=O)N2CCC[C@H]2C(=O)N[C@H](C(N)=O)C(C)C)NC(=O)[C@H](Cc2c[nH]c3ccccc23)NC(=O)[C@H](CCCN=C(N)N)NC(=O)[C@H](Cc2ccccc2)NC(=O)[C@H](Cc2c[nH]cn2)NC(=O)[C@H](CCC(=O)O)NC1=O`, the Relative potency in assay [1] came to 30; in assay [2], 0.6. As to `CC(=O)N[C@H]1CSSC[C@@H](C(N)=O)NC(=O)[C@H](Cc2c[nH]c3ccccc23)NC(=O)[C@@H](CCCN=C(N)N)NC(=O)[C@H](Cc2ccccc2)NC(=O)[C@@H](Cc2c[nH]cn2)NC(=O)[C@H](CCC(=O)O)NC1=O`, the Relative potency in assay [3] was 0.016.

For `CC(=O)N[C@H]1CSSC[C@@H](C(=O)N[C@@H](CCCCN)C(N)=O)NC(=O)[C@H](Cc2c[nH]c3ccccc23)NC(=O)[C@H](CCCN=C(N)N)NC(=O)[C@H](Cc2ccccc2)NC(=O)[C@H](Cc2c[nH]cn2)NC(=O)[C@H](CCC(=O)O)NC1=O`, the Relative potency in assay [1] is 0.16; in assay [2], 0.07. In the case of `CC(=O)N[C@H]1CSSC[C@@H](C(=O)N[C@@H](CCCCN)C(=O)N2CCC[C@H]2C(N)=O)NC(=O)[C@H](Cc2c[nH]c3ccccc23)NC(=O)[C@H](CCCN=C(N)N)NC(=O)[C@H](Cc2ccccc2)NC(=O)[C@H](Cc2c[nH]cn2)NC(=O)[C@H](CCC(=O)O)NC1=O`, the Relative potency is 10 in assay [1] and 1.5 in assay [2]. Turning to `CC(=O)N[C@H]1CSSC[C@@H](C(=O)N[C@@H](CCCCN)C(=O)N2CCC[C@H]2C(N)=O)NC(=O)[C@H](Cc2c[nH]c3ccccc23)NC(=O)[C@H](CCCN=C(N)N)NC(=O)[C@@H](Cc2ccccc2)NC(=O)[C@H](Cc2c[nH]cn2)NC(=O)[C@H](CCC(=O)O)NC1=O`, the Relative potency in assay [1] is on record as 20; in assay [2], 6. As to `CC(=O)N[C@H]1CSSC[C@@H](C(N)=O)NC(=O)[C@H](Cc2c[nH]c3ccccc23)NC(=O)[C@H](CCCN=C(N)N)NC(=O)[C@H](Cc2ccccc2)NC(=O)[C@H](Cc2c[nH]cn2)NC(=O)[C@H](CCC(=O)O)NC1=O`, the Relative potency in assay [1] came to 0.06; in assay [2], 0.003. Regarding `CC(=O)N[C@H]1CSSC[C@@H](C(=O)N[C@@H](CCCCN)C(N)=O)NC(=O)[C@H](Cc2c[nH]c3ccccc23)NC(=O)[C@@H](CCCN=C(N)N)NC(=O)[C@H](Cc2ccccc2)NC(=O)[C@@H](Cc2c[nH]cn2)NC(=O)[C@H](CCC(=O)O)NC1=O`, in assay [3], the Relative potency was found to be 0.16. Turning to `CC(=O)N[C@H]1CSSC[C@@H](C(=O)N[C@@H](CCCCN)C(=O)N2CCC[C@@H]2C(N)=O)NC(=O)[C@H](Cc2c[nH]c3ccccc23)NC(=O)[C@@H](CCCN=C(N)N)NC(=O)[C@H](Cc2ccccc2)NC(=O)[C@@H](Cc2c[nH]cn2)NC(=O)[C@H](CCC(=O)O)NC1=O`, the Relative potency in assay [3] was determined as 1.4. In the case of `CC(=O)N[C@@H](CO)C(=O)N[C@@H](Cc1ccc(O)cc1)C(=O)N[C@@H](CO)C(=O)N[C@H]1CSSC[C@@H](C(=O)N[C@@H](CCCCN)C(=O)N2CCC[C@H]2C(=O)N[C@H](C(N)=O)C(C)C)NC(=O)[C@H](Cc2c[nH]c3ccccc23)NC(=O)[C@H](CCCN=C(N)N)NC(=O)[C@H](Cc2ccccc2)NC(=O)[C@H](Cc2c[nH]cn2)NC(=O)[C@H](CCC(=O)O)NC1=O` (Ac-SYSCEHFRWCKPV-NH2; disulfide 4-10), the values for the Relative potency in assay [1] and in assay [2] were 10 and 2, respectively.

On to `CSCC[C@H](NC(C)=O)C(=O)N[C@@H](CCC(=O)O)C(=O)N[C@@H](Cc1c[nH]cn1)C(=O)N[C@@H](Cc1ccccc1)C(=O)N[C@@H](CCCN=C(N)N)C(=O)N[C@@H](Cc1c[nH]c2ccccc12)C(=O)NCC(N)=O`, for which the Relative potency in assay [1] is 0.0007; in assay [3], 0.03; in assay [2], 0.03.

As to `CC(=O)N[C@H]1CSSC[C@@H](C(=O)N[C@@H](CCCCN)C(=O)N2CCC[C@@H]2C(=O)N[C@H](C(N)=O)C(C)C)NC(=O)[C@H](Cc2c[nH]c3ccccc23)NC(=O)[C@@H](CCCN=C(N)N)NC(=O)[C@H](Cc2ccccc2)NC(=O)[C@@H](Cc2c[nH]cn2)NC(=O)[C@H](CCC(=O)O)NC1=O`, the Relative potency in assay [3] is 1.1.

The record behind these values is ChEMBL document CHEMBL1122765, “Cyclic melanotropins. 5. Importance of the C-terminal tripeptide (Lys-Pro-Val)” (1984).
